# Source: PubChem
# ABCG2 block: inhibitors of human ABCG2 transporter, ABCB1 counter-screen; Q9UNQ0; IgMXP3 cells, JC-1 efflux, flow cytometry; inhibition, % at 6.6 µM; 0.1% of 190,000 active;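 active = inhibition above 80%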;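 also: 0% = DMSO and 100% = nicardipine control wells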
# Target sequence (Q9UNQ0 whole entry, looked up): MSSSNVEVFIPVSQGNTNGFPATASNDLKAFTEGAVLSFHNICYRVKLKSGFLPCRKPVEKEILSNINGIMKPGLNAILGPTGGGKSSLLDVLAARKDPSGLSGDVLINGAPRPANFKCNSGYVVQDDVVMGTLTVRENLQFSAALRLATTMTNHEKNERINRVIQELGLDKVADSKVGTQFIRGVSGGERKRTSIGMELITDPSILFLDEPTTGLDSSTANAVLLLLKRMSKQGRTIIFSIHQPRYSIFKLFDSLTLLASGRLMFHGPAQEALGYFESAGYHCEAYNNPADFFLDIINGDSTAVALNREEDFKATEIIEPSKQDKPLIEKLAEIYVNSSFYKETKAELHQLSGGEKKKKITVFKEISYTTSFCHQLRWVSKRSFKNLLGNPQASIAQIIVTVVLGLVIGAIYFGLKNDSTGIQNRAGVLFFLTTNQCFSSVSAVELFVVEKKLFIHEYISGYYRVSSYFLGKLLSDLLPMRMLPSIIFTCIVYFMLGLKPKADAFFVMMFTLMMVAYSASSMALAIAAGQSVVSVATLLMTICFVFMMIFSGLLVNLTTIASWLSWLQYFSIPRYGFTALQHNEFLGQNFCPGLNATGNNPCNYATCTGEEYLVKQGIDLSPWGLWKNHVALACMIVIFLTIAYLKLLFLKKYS
#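 Test system: IgMXP3 (ABCG2) plus far-red-tagged CCRF-Adr (ABCB1) cells / Amount: 3 million cells/mL in well / Reagent: JC-1 transporter substrate / Timing: 10 min compound exposure, 25 °C / Signal: flow cytometry, 530 nm JC-1 signal / Read-out: percent efflux inhibition, scaled nicardipine 100% to DMSO 0% / Benchmarks: nicardipine as high control, DMSO as low control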
# RAM inhibit: inhibitors of the yeast RAM network; 1.8% of 190,000 active; inhibition, % at 50 µM; S. cerevisiae dse1pr::URA3 reporter, 5-FOA growth OD615, 2 d; analog-sensitive cbk1-as2 kinase mutant strain;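 active = inhibition above a set limit, 3 SD over mean compound inhibition, cut at about 8.4% in these data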;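 also: 0% = DMSO-only wells with no growth and 100% = 10 µM 1-NA-PP1 full growth; inhibition rescues growth on 5-FOA so higher OD means more RAM inhibition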
# ABCB1 inh: blocks JC-1 efflux by human ABCB1 transporter | 0.067% of 190,000 active | P08183 | inhibition, % at 6.6 µM | CCRF-Adr cells, flow cytometry; in the data active = inhibition above about 40%;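 also: 0% = vehicle and 100% = reference inhibitor; higher value means more JC-1 retained so stronger ABCB1 efflux block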
# WT yeast gro inh: growth inhibition of WT yeast, mitochondrial fusion screen; inhibition, % at 10 µM; AID 1362; 2.1% of 190,000 active; mitochondrial fusion phenotypic screen, WT strain; in the data active = inhibition above about 58%; tested in S. cerevisiae
# L major viab: inhibitors of Leishmania major promastigote growth; Leishmania major promastigotes, resazurin fluorescence viability; inhibition, % at 10 µM; 9% of 200,000 active; in the data active = inhibition above about 50%;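 also: promastigotes grown with compound for 44 hours at 28 °C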
# * = called active by the depositor; / = no result given. The list is not random: actives were taken first. Their share in the collection is about 12%.
SMILES,ABCG2 block,RAM inhibit,ABCB1 inh,WT yeast gro inh,L major viab
Cc1cccc(CSCCNC(=O)c2ccc(CN3CCOCC3)cc2)c1,0.2,0.8,-0.1,4.9,85.8*
O=C(Nc1ccc(Br)c2cccnc12)c1ccc(Cn2cc(Cl)cn2)o1,0.1,10.6*,-0.1,7.6,-5.6
O=C(NC1CC1)c1ccc2c(c1)C1C3CCC(C3)C1C(c1ccccc1)N2 (stereo not drawn),2.1,2.2,2.6,71.2*,35.5
NC(=NC(=O)c1ccccc1)N1N=CCC1c1ccccc1 (stereo not drawn),4.4,-0.1,0.7,10.4,7.0
COCCn1nnnc1C(c1cccs1)N1CCN(c2cc(C)ccc2C)CC1 (stereo not drawn),-0.2,0.6,1.1,35.9,-3.4
c1ccc(C2CCCN(Cc3nc(CC4CC4)no3)CC2)cc1 (stereo not drawn),0.9,0.5,0.2,14.0,-6.0
COc1cc(CNCCSc2nnnn2C)cc(Br)c1OCc1ccccc1F,19.8,-0.1,3.2,31.7,89.6*
O=c1c(Cc2ccccc2)c(O)ccn1C1CCCCCCC1,12.5,1.2,0.5,-13.5,-8.5
COc1ccccc1Cc1nc2ccccc2n1S(=O)(=O)c1ccc(Cl)cc1,2.8,0.3,0.0,-15.3,75.5*
Cc1cc(Br)ccc1NC(=O)CN1C(=S)NC(C)(C)CC1C (stereo not drawn),4.3,-0.1,0.5,12.4,-2.6
O=[N+]([O-])c1cccc(-c2cc3cccc[n+]3cc2-c2cccc([N+](=O)[O-])c2)c1,5.2,0.6,0.3,16.6,0.3
O=c1c(-c2ccco2)[n+]([O-])c2ccccc2n1OCc1ccccc1[N+](=O)[O-],5.4,5.4,1.3,3.7,-1.0
Cc1nn(Cc2ccc(C(=O)Nc3ccc(Br)c4cccnc34)o2)c(C)c1Br,/,/,/,/,-1.2
CCN(CC)S(=O)(=O)c1ccc(C)c(NC(=O)CNCCN(C(C)C)C(C)C)c1,-0.7,0.5,-0.1,-43.9,-5.4
COc1ccc(NC(=S)N(CCc2nc3cc(C)c(C)cc3[nH]2)Cc2cccnc2)cc1,27.7,-0.5,6.5,15.4,90.4*
O=C(Nc1cccnc1)c1ccc(C(=O)Nc2cccnc2)cc1,-0.6,-0.5,0.3,1.8,5.5
O=C(Cc1cccs1)NCCN1CCOCC1,1.1,2.1,0.8,3.4,50.5*
CCOc1ccc(-c2nnn(CC(=O)NCCc3c[nH]c4ccccc34)n2)cc1,5.7,8.1,0.1,13.9,93.9*
CC(CCc1ccccc1)NC(=S)NC(=O)c1ccco1 (stereo not drawn),4.8,0.6,1.6,5.1,6.5
CC(C)(C)c1[nH]nc2c1C(c1cccnc1)C(C#N)=C(N)O2 (stereo not drawn),2.2,0.0,0.3,-4.0,-5.2
C=CCn1c(SCC(=O)NCCOC)nnc1-c1cc2c(s1)CCC(CC)C2 (stereo not drawn),9.5,0.3,0.7,2.7,-1.8
Cc1nc2ccc(NC(=O)c3cccc(S(=O)(=O)N4CC(C)OC(C)C4)c3)cc2s1 (stereo not drawn),1.2,-0.3,0.8,4.4,98.3*
COc1cc(N(C(=O)Cc2cccs2)C(C(=O)NC2CCCCC2)c2ccc(C)cc2)ccc1-n1cnnn1 (stereo not drawn),4.0,1.7,0.9,2.6,63.2*
OCCN1CCN(CC(O)COc2ccc(C34CC5CC(CC(C5)C3)C4)cc2)CC1 (stereo not drawn),3.9,-0.8,1.2,94.0,100.4*
O=C(Nc1ccc(F)cc1)Nc1ccc(N2CCCC2)c(S(=O)(=O)Nc2ccccc2Cl)c1,-2.3,6.4,-0.5,51.8,98.1*
SMILES,ABCG2 block,RAM inhibit,ABCB1 inh,WT yeast gro inh,L major viab
O=C(CSc1nccn1Cc1ccccc1)NCc1ccccc1,1.4,1.2,0.3,14.7,-4.0
CCOc1cc(/C=C/C(=O)OCC(=O)NC2CCS(=O)(=O)C2)ccc1OCc1ccccc1 (stereo not drawn),21.8,1.9,-2.1,-10.5,11.0
CCN1C(=O)C(CC(=O)Nc2ccc(F)cc2)N(CCCN2CCN(c3ccc(F)cc3)CC2)C1=S (stereo not drawn),1.4,0.8,0.7,6.3,47.5
Cc1cccn2c(CN(C)CC3Cc4ccccc4O3)c(C(=O)N3CCCCC3)nc12 (stereo not drawn),0.3,1.9,-0.2,-0.2,12.6
CCn1cc(C(=O)N=c2sc3ccccc3n2C)c(=O)c2ccc(C)nc21,/,/,/,/,88.6*
CCC(C)(C)NC(=S)Nc1ccc(-c2nc3ccc(C)cc3s2)cc1,3.6,3.7,0.8,1.8,74.7*
Cc1ccc(CC2CC(=O)N(CCc3ccc4c(c3)OCO4)C2=O)cc1 (stereo not drawn),1.7,1.2,0.3,7.0,60.4*
CCOC(=O)CC(=O)CSc1nc(-c2cccnc2)cc(C)c1C#N,3.6,1.7,0.7,59.8*,-3.0
Fc1cccc(/C=N/Nc2ncnc3nc[nH]c23)c1,1.1,0.4,0.0,10.2,28.9
COc1ccc2c(c1)c1ncnc(N3CCN(Cc4ccc5c(c4)OCO5)CC3)c1n2C,-6.9,2.0,-4.5,18.5,24.1
CSc1nc2n(n1)C(C)C1=C(CCCC1=O)N2 (stereo not drawn),0.6,2.2,0.0,-19.5,-7.4
O=[N+]([O-])c1ccc(-c2cn(-c3ccccc3)c(=S)[nH]2)cc1,12.0,10.5*,-0.1,-7.5,-8.8
Cc1ccc(S(=O)(=O)Nc2ccnc(-c3cccnc3)n2)cc1,4.3,2.7,0.5,-25.2,0.9
O=C(NN1CCOCC1)c1cc(-c2ccc(Br)cc2)nc2ccccc12,2.0,6.6,0.4,-6.2,58.5*
CSCCC(NS(=O)(=O)c1cccs1)C(=O)NCc1ccc(C)cc1 (stereo not drawn),4.5,2.6,1.2,14.3,0.5
CCCCNC(=O)/C=C/c1ccc(OC)c(Br)c1,36.5,9.6*,0.8,-6.9,-2.2
c1ccc(COCCN2CCN(CCOCc3ccccc3)CC2)cc1,0.8,0.8,0.3,9.8,95.2*
O=C(NCCN1CCOCC1)c1ccc2c(c1)N(Cc1c(F)cccc1Cl)C(=O)c1ccccc1S2,-5.2,0.9,13.8,-2.0,100.0*
CC(Oc1ccc(Cl)cc1Cl)C(=O)Nc1ccc(N2CCN(C)CC2)cc1 (stereo not drawn),4.0,0.3,12.1,25.8,100.3*
C=CCN(CC=C)C(=S)NC(=O)/C=C/c1ccccc1,1.9,0.7,0.1,22.9,-4.3
O=C(C1=C[C@H](C2CC2)C[C@H](OCCCCO)O1)N1CCN(Cc2ccc3c(c2)OCO3)CC1,1.2,0.6,0.7,-0.3,16.2
CCc1cc(OCCN(C)C)ccc1Cl,7.9,0.4,0.0,-1.9,5.3
CC(C)(C)c1cc(/C=N/O)cc(C(C)(C)C)c1O,-7.2,0.3,0.0,79.8*,11.8
CC(C(=O)NCCc1ccc(F)cc1)N1CCN(Cc2ccccc2)CC1 (stereo not drawn),0.3,0.1,0.0,44.9,82.8*
Oc1ccccc1/C=N/n1cnn(Cc2ccccc2Cl)c1=S,5.2,7.8,0.1,-3.7,-8.1
Cc1ccc(NC(=O)CSc2nnc(-c3ccncc3)n2N)cc1C,1.1,1.7,0.4,1.3,1.0
Cc1nn(-c2ccc(Cl)nn2)c(=O)c2ccccc12,28.6,1.2,0.7,0.1,-2.9
O=C(/C=C/c1cccnc1)c1ccc(NC(=O)c2cccc(Br)c2)cc1,-0.3,3.0,-0.2,-13.4,99.1*
O=C(CCN1C(=O)/C(=C\c2cccs2)SC1=S)NC1=NCCS1,-8.2,3.5,-1.1,75.6*,-3.6
